Results on one molecule are retold here after ChEMBL document CHEMBL4680373, “Evaluation of 5-(Trifluoromethyl)-1,2,4-oxadiazole-Based Class IIa HDAC Inhibitors for Huntington's Disease” (ACS Med Chem Lett, 2021).

Molecules are shown by their SMILES.

Data set [1] can be described thus: Toxicity in CBAxC57BL/6J mouse assessed as effect on ataxia at 10 to 100 mg/kg, po bid for 14.5 days. The settings on record: in vivo, 348 h, dose 10-100 mg/kg, time 14.5 day. The data set is classed as organism-based. The procedure, abridged: (§1)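 R6/2 HD mice and wild-type littermates, male and female, were dosed orally b.i.d. at 10, 30 or 100 mg/kg or with vehicle for 14.5 days. Vehicle was 10% (w/v) hydroxypropyl-β-cyclodextrin in 50 mM citrate buffer. Body weight, body temperature, passive observations and active manipulation scores were recorded. Blood and brain were collected 2 h after the final dose.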

For data set [2], the target named is Cytochrome P450 2C9 (Homo sapiens, UniProt P11712). Kind of data set: Inhibition of CYP2C9 in human liver microsomes using diclofenac as substrate incubated for 15 mins by LC-MS/MS analysis. The data set is classed as ADME.
Chain of Cytochrome P450 2C9 (P11712 whole entry): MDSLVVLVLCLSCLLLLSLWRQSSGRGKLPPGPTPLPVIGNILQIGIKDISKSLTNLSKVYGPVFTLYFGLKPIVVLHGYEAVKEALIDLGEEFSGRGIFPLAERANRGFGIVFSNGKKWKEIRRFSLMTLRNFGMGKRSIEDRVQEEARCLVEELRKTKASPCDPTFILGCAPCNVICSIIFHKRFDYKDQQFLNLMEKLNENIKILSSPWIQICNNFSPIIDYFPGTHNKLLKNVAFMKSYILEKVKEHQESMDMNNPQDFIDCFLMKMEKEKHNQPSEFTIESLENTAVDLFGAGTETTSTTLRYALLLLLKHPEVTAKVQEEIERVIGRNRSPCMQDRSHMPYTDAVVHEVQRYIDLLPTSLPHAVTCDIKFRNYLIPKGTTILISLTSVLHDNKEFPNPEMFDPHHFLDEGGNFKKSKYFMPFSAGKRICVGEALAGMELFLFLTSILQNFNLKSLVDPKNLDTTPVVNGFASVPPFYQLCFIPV
Data set [3] can be described thus: In vivo inhibition of Class 1/2B HDAC in C57BL/6J mouse brain assessed as increase in global pan-acetylation at 10 mg/kg, po administered via gavage measured after 2 hrs by dot blot technique. It is filed as organism-based. The procedure, abridged:
(§2)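 Mice received single oral gavage doses of 10, 30 or 100 mg/kg, and brains were sampled from 0.25 to 12 h. Brain compound levels were measured by LC-MS/MS. Dot blots read H4K12 acetylation normalized to histone H4, or pan-acetyl-lysine normalized to tubulin.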

The nature of data set [4]: Inhibition of Class 2A HDAC in human HEK293 cells using Boc-Lys(TFA) as substrate by fluorogenic assay. It is filed as cell-based.
Data set [5] is described as follows: In vivo inhibition of Class 1 HDAC in C57BL/6J mouse brain assessed as increase in histone H3/H4 acetylation administered orally via gavage measured after 2 hrs by western blot analysis. The settings on record: po, dose 10-100 mg/kg. The data set is classed as organism-based. The procedure, abridged:
(§3)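 Brain samples were taken 2 h after single oral gavage doses (10, 30, 100 mg/kg). Western blots probed H3, H4 and tubulin acetylation, each normalized to its own total-protein band. Comparison was against samples taken 5 min after a 10 mg/kg dose.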

For data set [6], the target named is Histone deacetylase 1 (Homo sapiens, UniProt Q13547). Kind of data set: Inhibition of HDAC1 (unknown origin) using Ac-Arg-Gly-Lys(Ac) as substrate by fluorogenic assay.
Chain of Histone deacetylase 1 (Q13547 whole entry): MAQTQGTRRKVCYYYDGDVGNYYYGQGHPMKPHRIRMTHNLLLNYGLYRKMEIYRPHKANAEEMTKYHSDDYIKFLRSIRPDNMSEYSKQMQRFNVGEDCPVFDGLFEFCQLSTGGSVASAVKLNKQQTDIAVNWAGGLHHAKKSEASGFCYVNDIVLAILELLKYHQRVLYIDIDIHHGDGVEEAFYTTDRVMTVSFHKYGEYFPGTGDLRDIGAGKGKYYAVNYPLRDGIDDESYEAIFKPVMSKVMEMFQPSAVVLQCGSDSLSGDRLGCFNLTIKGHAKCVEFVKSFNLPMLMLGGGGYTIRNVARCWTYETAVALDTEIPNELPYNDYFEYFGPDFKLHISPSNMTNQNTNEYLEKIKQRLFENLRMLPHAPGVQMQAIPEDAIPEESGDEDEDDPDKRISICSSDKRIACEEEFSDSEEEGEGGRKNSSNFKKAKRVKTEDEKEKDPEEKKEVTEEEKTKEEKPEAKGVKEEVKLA
Data set [7] in a line: Plasma clearance in C57BL/6J mouse at 3.3 mg/kg, iv by LC-MS/MS analysis. The data set is classed as ADME, organism-based. A digest of the protocol: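 Fed male C57Bl/6 mice dosed once intravenously at 3.3 mg/kg and by oral gavage at 11.5 mg/kg. Compound levels were quantified to derive PK parameters.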
Data set [8] can be described thus: Toxicity in CBAxC57BL/6J mouse assessed as effect on struggle by tail at 10 to 100 mg/kg, po bid for 14.5 days. The settings on record: in vivo, 348 h, dose 10-100 mg/kg, time 14.5 day. The data set is classed as organism-based. The procedure, abridged: as §1
Data set [9] can be described thus: In vivo inhibition of Class 2B HDAC in C57BL/6J mouse brain assessed as increase in tubulin acetylation administered orally via gavage measured after 2 hrs by western blot analysis. The data set is classed as organism-based. The settings on record: po, dose 10-100 mg/kg. The procedure, abridged: as §3
Data set [10] has as its target Histone deacetylase 4 (Homo sapiens, UniProt P56524). Kind of data set: Inhibition of HDAC4 (unknown origin) using Boc Lys(TFA) as substrate by fluorogenic assay. The procedure, abridged:
(§4)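 Biochemical HDAC isoform assay with the artificial fluorogenic substrate Boc-Lys-(TFA)-AMC, which is specific to class IIa enzymes and HDAC8. IC50 taken as the geometric mean of three experiments.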

Data set [11] can be described thus: Toxicity in CBAxC57BL/6J mouse assessed as effect on shivering at 10 to 100 mg/kg, po bid for 14.5 days. It is filed as organism-based. The settings on record: in vivo, 348 h, dose 10-100 mg/kg, time 14.5 day. The procedure, abridged:
as §1

The nature of data set [12]: In vivo inhibition of Class 2B HDAC in CBAxC57BL/6J mouse brain assessed as increase in tubulin acetylation at 30 to 100 mg/kg, po bid for 14.5 days by western blot analysis. It is filed as organism-based. The settings on record: 348 h, dose 30-100 mg/kg, time 14.5 day. The procedure, abridged:
(§5)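 R6/2 and wild-type littermate mice of both sexes were dosed orally b.i.d. for 14.5 days with 10, 30 or 100 mg/kg or vehicle (10% w/v hydroxypropyl-β-cyclodextrin in 50 mM citrate buffer). Half-brains were collected 2 h after the last dose. Dot blots measured global and H4K12 acetylation; Western blots measured H3, H4 and tubulin acetylation. Genotypes were pooled.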

Data set [13] deals with T1, Histone deacetylase 8 (Homo sapiens, UniProt Q9BY41).
T1 sequence (Q9BY41 whole entry): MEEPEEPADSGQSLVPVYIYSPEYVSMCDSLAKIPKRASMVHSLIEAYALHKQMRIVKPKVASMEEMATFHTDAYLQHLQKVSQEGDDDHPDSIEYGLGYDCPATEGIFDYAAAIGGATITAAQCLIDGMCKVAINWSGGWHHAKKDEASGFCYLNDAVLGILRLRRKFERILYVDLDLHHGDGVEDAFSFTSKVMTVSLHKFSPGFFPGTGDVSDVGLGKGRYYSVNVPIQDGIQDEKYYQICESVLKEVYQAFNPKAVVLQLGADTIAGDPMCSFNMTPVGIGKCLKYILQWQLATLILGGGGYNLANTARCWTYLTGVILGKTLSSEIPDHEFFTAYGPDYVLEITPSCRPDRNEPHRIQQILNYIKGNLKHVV
Kind of data set: Inhibition of HDAC8 (unknown origin) using Boc-Lys(TFA) as substrate by fluorogenic assay. The procedure, abridged:
as §4

Data set [14] addresses Cytochrome P450 2C19 (Homo sapiens, UniProt P33261). Kind of data set: Inhibition of CYP2C19 in human liver microsomes using (S)-(+)-mephenytoin as substrate incubated for 30 mins by LC-MS/MS analysis. It is filed as ADME.
Data set [15] in a line: Toxicity in CBAxC57BL/6J mouse assessed as effect on straub tail at 10 to 100 mg/kg, po bid for 14.5 days. The data set is classed as organism-based. The settings on record: in vivo, 348 h, dose 10-100 mg/kg, time 14.5 day. A digest of the protocol:
as §1

Data set [16] in a line: Toxicity in CBAxC57BL/6J mouse assessed as effect on body temperature at 10 to 100 mg/kg, po bid for 14.5 days. The data set is classed as organism-based. The settings on record: in vivo, 348 h, dose 10-100 mg/kg, time 14.5 day. The procedure, abridged: as §1
A short description of data set [17]: In vivo inhibition of Class 1 HDAC in C57BL/6J mouse brain assessed as increase in H4K12 acetylation administered orally via gavage measured after 2 to 4 hrs by dot blot technique. The settings on record: po, dose lower 10 mg/kg, time lower 2 hrs, dose upper 100 mg/kg, time upper 4 hrs. The data set is classed as organism-based. The procedure, abridged:
as §2

The nature of data set [18]: In vivo inhibition of Class 1 HDAC in CBAxC57BL/6J mouse brain assessed as increase in histone H4 acetylation at 30 to 100 mg/kg, po bid for 14.5 days by western blot analysis. The settings on record: 348 h, dose 30-100 mg/kg, time 14.5 day. It is filed as organism-based. A digest of the protocol:
as §5

Data set [19] can be described thus: Stability of the compound in simulated gastric fluid at 10 uM at pH 1.2 incubated for 4 hrs by LC-MS/MS analysis.
A short description of data set [20]: Stability of the compound in 10% (w/v) hydroxypropyl-beta-cyclodextrin in 50 mM citrate buffer at pH 5 measured over 30 days. The data set is classed as physicochemical. The settings on record: pH 5, 720 h, time 30 day.
The species named for data set [21] is Homo sapiens. Kind of data set: Inhibition of sodium channel (unknown origin) at 10 uM. A digest of the protocol:
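Broad selectivity panel of binding, cellular, functional and enzymatic assays run by a contract lab. Each test was done at a single 10 μM concentration and reported as percent inhibition.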

Data set [22] in a line: Toxicity in CBAxC57BL/6J mouse assessed as effect on locomotor activity at 10 to 100 mg/kg, po bid for 14.5 days. The settings on record: in vivo, 348 h, dose 10-100 mg/kg, time 14.5 day. The data set is classed as organism-based. A digest of the protocol: as §1
The nature of data set [23]: In vivo inhibition of Class 1 HDAC in CBAxC57BL/6J mouse brain assessed as increase in H4K12 acetylation at 30 to 100 mg/kg, po bid for 14.5 days by dot blot technique. It is filed as organism-based. The settings on record: 348 h, dose 30-100 mg/kg, time 14.5 day. The procedure, abridged:
as §5

Chain of Histone deacetylase 4 (P56524 whole entry, canonical isoform): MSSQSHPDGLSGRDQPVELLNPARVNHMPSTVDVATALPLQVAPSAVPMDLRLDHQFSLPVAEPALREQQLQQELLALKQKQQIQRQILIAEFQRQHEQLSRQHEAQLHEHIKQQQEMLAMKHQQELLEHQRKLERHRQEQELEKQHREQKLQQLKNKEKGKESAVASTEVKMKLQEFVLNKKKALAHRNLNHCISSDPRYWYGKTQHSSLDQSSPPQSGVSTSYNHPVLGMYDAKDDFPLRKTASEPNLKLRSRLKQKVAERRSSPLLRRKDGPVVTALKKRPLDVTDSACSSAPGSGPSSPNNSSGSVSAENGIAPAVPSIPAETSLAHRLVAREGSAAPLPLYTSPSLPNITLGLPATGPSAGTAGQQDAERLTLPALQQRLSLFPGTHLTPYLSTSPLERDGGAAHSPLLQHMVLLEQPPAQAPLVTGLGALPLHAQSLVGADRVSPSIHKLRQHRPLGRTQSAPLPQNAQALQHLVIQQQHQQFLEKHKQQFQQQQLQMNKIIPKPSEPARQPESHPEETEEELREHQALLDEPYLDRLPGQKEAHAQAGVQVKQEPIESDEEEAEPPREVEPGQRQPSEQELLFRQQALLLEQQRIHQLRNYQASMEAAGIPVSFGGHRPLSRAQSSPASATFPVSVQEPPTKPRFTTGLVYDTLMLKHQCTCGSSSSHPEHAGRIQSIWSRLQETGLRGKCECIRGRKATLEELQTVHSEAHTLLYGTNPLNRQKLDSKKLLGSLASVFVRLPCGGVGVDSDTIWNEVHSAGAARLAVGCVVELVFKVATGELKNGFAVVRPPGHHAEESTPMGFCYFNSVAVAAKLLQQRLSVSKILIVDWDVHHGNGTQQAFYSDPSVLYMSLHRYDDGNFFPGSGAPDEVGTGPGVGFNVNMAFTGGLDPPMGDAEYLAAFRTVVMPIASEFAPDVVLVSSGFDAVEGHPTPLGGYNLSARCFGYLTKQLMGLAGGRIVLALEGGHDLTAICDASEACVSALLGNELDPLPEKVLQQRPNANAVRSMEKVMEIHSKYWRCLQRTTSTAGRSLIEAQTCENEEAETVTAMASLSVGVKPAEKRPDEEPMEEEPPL
Chain of Cytochrome P450 2C19 (P33261 whole entry): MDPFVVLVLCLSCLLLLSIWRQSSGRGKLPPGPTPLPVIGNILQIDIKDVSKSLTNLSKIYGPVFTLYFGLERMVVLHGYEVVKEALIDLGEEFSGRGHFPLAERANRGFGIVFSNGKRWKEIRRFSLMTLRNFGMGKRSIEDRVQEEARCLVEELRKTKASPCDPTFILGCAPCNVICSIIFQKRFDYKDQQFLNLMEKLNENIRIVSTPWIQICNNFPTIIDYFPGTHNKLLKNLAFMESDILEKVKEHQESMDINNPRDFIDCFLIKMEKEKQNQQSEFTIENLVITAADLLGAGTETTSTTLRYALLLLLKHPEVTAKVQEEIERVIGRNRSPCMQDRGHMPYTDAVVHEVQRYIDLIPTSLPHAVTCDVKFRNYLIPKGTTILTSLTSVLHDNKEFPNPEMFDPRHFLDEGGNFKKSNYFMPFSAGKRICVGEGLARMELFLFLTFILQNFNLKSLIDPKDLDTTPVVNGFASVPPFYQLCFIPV

Consider `C[C@H](CN1CCC[C@@H]1C)NC(=O)c1ccc(-c2noc(C(F)(F)F)n2)cc1`, for which the Activity result is “Non-Toxic” in [1]; “Toxic” in [3]; “Toxic” in [5]; “Non-Toxic” in data set [8]; “Toxic” in [9]; “Non-Toxic” in data set [11]. Further, the Activity result is listed as “Toxic” in data set [12]; “Non-Toxic” in data set [15]; “Non-Toxic” in [16]; “Toxic” in [17]; “Toxic” in [18]; “Non-Toxic” in data set [22]. Besides, the Activity result in [23] is “Toxic”. Also, the IC50 is greater than 50000 nM in data set [2]; 10 nM in data set [4]; 17000 nM in [6]; 10 nM in data set [10]; 2000 nM in data set [13]; greater than 50000 nM in data set [14]. Besides, the clearance in data set [7] is 70 mL/min/kg. Further, the Stability entry in data set [19] is “Stable”. Moreover, in data set [20], the Stabilty entry is “Stable”. In [21], the inhibition was greater than 50%.
